Experimental data as given in ChEMBL document CHEMBL3608234, “Synthesis and antiviral evaluation of a novel series of homoserine-based inhibitors of the hepatitis C virus NS3/4A serine protease” (Bioorg Med Chem Lett, 2015).

Experiments:
[1] = Inhibition of full length HCV 1b Con1 NS3/4A protease using HiLyte Fluor 610 peptide substrate by biochemical FRET assay; design: species or system Hepatitis C virus (isolate Con1)
Outline: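 Fluorescence (FRET) protease assay on full-length genotype 1b Con1 HCV NS3/4A with HiLyte Fluor 610 peptide substrate; IC50 from percent inhibition versus concentration by four-parameter sigmoidal non-linear regression.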

Hepatitis C virus = test: Antiviral activity against HCV Con1 infected in human GS4.1 cells containing HCV Con1 subgenomic replicon assessed as reduction in NS5A protein expression by ELISA method; type: functional, cell-based, Hepacivirus hominis; details: genotype 1b Con1
Outline: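 Huh-7 cells carrying HCV Con1 subgenomic replicon (GS4.1); replication followed as NS5A protein expression by ELISA; EC50 from 50% inhibition versus concentration data fitted by four-parameter sigmoidal non-linear regression.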

[2] = Cytotoxicity against human GS4.1 cells assessed as induction of cell death; type: cell-based
Outline: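 GS4.1 cells (Huh-7 with Con1 subgenomic replicon); CC50 taken as concentration giving 50% cell death, from death versus concentration data relative to blank control.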

[3] = Intrinsic clearance in rat liver microsomes incubated for 2 hrs; type: ADME; details: read-out: CLH

Row | Compound | IC50 [1] [nM] | EC50 (Hepatitis C virus) [nM] | microsomal CLint [3] [µL/min/mg] | CC50 [2] [nM]
1 | COc1ccc2c(OCC[C@@H]3NC(=O)N(C)CCCC/C=C\[C@@H]4C[C@@]4(C(=O)NS(=O)(=O)C4(C)CC4)NC3=O)cc(-n3ccc(C(F)(F)F)n3)nc2c1C | 1.8 | 35 | 14.4 | 45800
2 | COc1ccc2c(OCC[C@@H]3NC(=O)N(C)CCCC/C=C\[C@@H]4C[C@@]4(C(=O)NS(=O)(=O)C4(C)CC4)NC3=O)cc(-n3ccc(C(F)(F)F)n3)nc2c1Cl | 1.1 | 15.3 |  | 48800
3 | COc1ccc2c(OCC[C@@H]3NC(=O)N(C)CCCC/C=C\[C@@H]4C[C@@]4(C(=O)NS(=O)(=O)C4(F)CC4)NC3=O)cc(-c3nc(C(C)C)cs3)nc2c1Cl | 2.7 | 150 |  | 51400
4 | COc1ccc2c(OCC[C@@H]3NC(=O)N(C)CCCC/C=C\[C@@H]4C[C@@]4(C(=O)NS(=O)(=O)C4(C#N)CC4)NC3=O)cc(-c3nc(C(C)C)cs3)nc2c1Cl | 14.4 | > 750 |  | > 75000
5 | C#CC1(S(=O)(=O)NC(=O)[C@@]23C[C@H]2/C=C\CCCCN(C)C(=O)N[C@@H](CCOc2cc(-c4nc(C(C)C)cs4)nc4c(Cl)c(OC)ccc24)C(=O)N3)CC1 | 0.7 | 28.9 |  | 26300
6 | COc1ccc2c(OCC[C@@H]3NC(=O)N(C)CCCC/C=C\[C@@H]4C[C@@]4(C(=O)NS(=O)(=O)N(C)C)NC3=O)cc(-c3nc(C(C)C)cs3)nc2c1Cl | 2.1 | 84.5 |  | 47800
7 | COc1ccc2c(OCC[C@@H]3NC(=O)N(C)CCCC/C=C\[C@@H]4C[C@@]4(C(=O)NS(=O)(=O)N4CCOCC4)NC3=O)cc(-c3nc(C(C)C)cs3)nc2c1Cl | 150 | > 750 |  | 26400
8 | COc1ccc2c(OCC[C@@H]3NC(=O)N(C)CCCC/C=C\[C@@H]4C[C@@]4(C(=O)NS(=O)(=O)N4CCC[C@H]4C#N)NC3=O)cc(-c3nc(C(C)C)cs3)nc2c1Cl | 264 | > 750 |  | 28300
9 | C#C[C@@H]1CCCN1S(=O)(=O)NC(=O)[C@@]12C[C@H]1/C=C\CCCCN(C)C(=O)N[C@@H](CCOc1cc(-c3nc(C(C)C)cs3)nc3c(Cl)c(OC)ccc13)C(=O)N2 | 33.8 | > 750 |  | 21200

Now from value to compound, other results behind:

Row | IC50 [1] [nM] | EC50 (Hepatitis C virus) [nM] | microsomal CLint [3] [µL/min/mg] | Compound | CC50 [2] [nM]
10 | 1.4 | 145 |  | CCCn1cc(-c2cc(OCC[C@@H]3NC(=O)N(C)CCCC/C=C\[C@@H]4C[C@@]4(C(=O)NS(=O)(=O)C4(C)CC4)NC3=O)c3ccc(OC)c(C)c3n2)cn1 | 62300
11 | 1 | 440 |  | COc1ccc2c(OCC[C@@H]3NC(=O)N(C)CCCC/C=C\[C@@H]4C[C@@]4(C(=O)NS(=O)(=O)C4(C)CC4)NC3=O)cc(-c3cc(C(F)(F)F)nn3C)nc2c1C | 34500
12 | 3.3 | 89 |  | CCC1(S(=O)(=O)NC(=O)[C@@]23C[C@H]2/C=C\CCCCN(C)C(=O)N[C@@H](CCOc2cc(-c4nc(C(C)C)cs4)nc4c(Cl)c(OC)ccc24)C(=O)N3)CC1 | 49300
13 | 165 | > 750 |  | COc1ccc2c(OCC[C@@H]3NC(=O)N(C)CCCC/C=C\[C@@H]4C[C@@]4(C(=O)NS(=O)(=O)N4CCC(F)(F)C4)NC3=O)cc(-c3nc(C(C)C)cs3)nc2c1Cl | 37600
14 | 0.9 | 2.8 |  | COc1ccc2c(O[C@@H]3C[C@H]4C(=O)N[C@]5(C(=O)O)C[C@H]5/C=C\CCCCC[C@H](NC(=O)OC5CCCC5)C(=O)N4C3)cc(-c3csc(NC(C)C)n3)nc2c1 [CILUPREVIR] | 21000
